A selection: hits, their analogues and other compounds. The true share with any hit is near 2.7%.
PP1 counter: blocks human PP1-alpha phosphatase, a PP5 counter-screen; P62136; purified PP1alpha, OMFP fluorescence; inhibition, % at 6.7 µM; 320,000 compounds, 0.9% hits; AID 2235;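 active = inhibition above the mean inhibition of all tested compounds plus 3 SD, computed separately for each screening campaign, cut at about 15% in these data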
Rpn11 block: Rpn11 (human) deubiquitinase inhibition. O00487. human 26S proteasome, Ub4-pepOG fluorescence polarization; 20S core pre-blocked with epoxomicin. inhibition, % at 20 µM. 360,000 compounds, 0.59% hits;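 active = inhibition at 20 µM, scaled to each plate's controls, above about 33%, limit read from the data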
NadD inh: NadD (S. aureus) enzyme inhibition | purified NadD enzyme, colorimetric absorbance read-out | inhibition, % at 20 µM | 360,000 compounds, 0.78% hits | AID 602399; in the data active = inhibition above about 26%
CSN deneddyl inh: CSN deneddylation inhibition; Q92905; Purified CSN, SCF-Nedd8-OG deneddylation, fluorescence polarization; inhibition, % at 12.5 µM; 360,000 compounds, 0.38% hits; AID 651999;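 active = pattern-corrected inhibition above about 35%, with an unprinted fluorescence ratio check between 0.5 and 1.5, limit read from the data, passing the limit was not always enough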;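 note: 0% = enzyme with substrate and 100% = substrate without enzyme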
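Test system: purified human Csn5 enzyme expressed in HEK293T cells. Amount: 0.24 nM enzyme. Reagent: SCFSkp2-Nedd8OG substrate at 10 nM final. Schedule: 90 min incubation of compound, enzyme and substrate at room temperature. Detection: fluorescence polarization. Read-out: % inhibition of substrate cleavage by Csn5.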
HNF4A DNA FP: change in binding of human HNF4 alpha to DNA | activity change, % at 10 µM | P41235 | 360,000 compounds, 0.3% hits | AID 1224865 | HNF4a-FITC DNA binding, fluorescence polarization, 1 h; in the data active = activity change above about 30%, passing the limit was not always enough
Target sequence (P41235 whole entry, looked up): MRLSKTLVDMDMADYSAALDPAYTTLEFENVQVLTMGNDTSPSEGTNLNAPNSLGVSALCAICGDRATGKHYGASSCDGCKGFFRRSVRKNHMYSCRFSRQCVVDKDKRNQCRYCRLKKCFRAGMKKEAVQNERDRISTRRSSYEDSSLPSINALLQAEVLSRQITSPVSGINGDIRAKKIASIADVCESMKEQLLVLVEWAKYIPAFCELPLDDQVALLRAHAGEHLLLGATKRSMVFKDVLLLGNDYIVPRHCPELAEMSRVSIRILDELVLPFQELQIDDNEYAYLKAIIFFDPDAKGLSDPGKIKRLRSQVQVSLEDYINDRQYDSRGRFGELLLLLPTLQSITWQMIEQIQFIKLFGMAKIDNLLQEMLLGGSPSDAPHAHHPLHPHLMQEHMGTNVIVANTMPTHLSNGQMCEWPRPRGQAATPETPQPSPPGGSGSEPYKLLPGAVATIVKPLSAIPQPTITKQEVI
TPT1 inhibitor: inhibitors of Candida albicans tRNA 2'-phosphotransferase TPT1; 300,000 compounds, 0.81% hits; AID 1962; inhibition, % at 5 µM; recombinant caTPT1, FP RNA substrate dephosphorylation;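 active = inhibition above the mean of all tested compounds plus 3 SD, set per screening campaign, cut at about 24% in these data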;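 note: plate controls were DMSO alone for no effect and ferristatin control at 100 nM for full effect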
NadD conf: NadD (S. aureus) inhibition, single concentration confirmation; AID 624309; 2,000 compounds, 13% hits; inhibition, % at 20 µM; shares compounds with NadD inh; purified S. aureus NadD, colorimetric enzyme assay; in the data active = inhibition mostly above about 42%, no sharp cut-off; inactive = mostly below about 42%
* marks the source's active call; other numbers are inactive results; . = not tested or not shown.

SMILES	PP1 counter	Rpn11 block	NadD inh	CSN deneddyl inh	HNF4A DNA FP	TPT1 inhibitor	NadD conf
CC(OC(=O)c1ccc(NC(=O)CC#N)cc1)C(=O)Nc1nc(-c2ccccc2)cs1 (centres undefined)	10	36	24	-2	5	9	.
O=C(NC(=S)Nc1cc(-c2nc3ccccc3[nH]2)ccc1Cl)c1ccc2c(c1)OCO2	3	8	30*	-1	12	-2	47*
Cc1ccc(OCC(=O)Nc2nnc(S(=O)(=O)N3CCC(C)CC3)s2)cc1	6	2	26*	11	-15	13	10
O=C(CSc1nnc(SCc2ccccc2)s1)N/N=C/C=C/c1ccco1	2	.	48*	32	-45	7	43*
COc1ccc(-c2nc(-c3ccccn3)ncc2S(C)(=O)=O)cc1	7	5	-4	3	-3	3	.
Oc1ccc(C[C@H]2CN([C@@H](Cc3ccccc3)CN3CCCC3CN3C(=S)NC[C@@H]3Cc3ccccc3)C(=S)N2CC2CCCCC2)cc1 (some centres undefined)	.	.	43*	-8	4	.	4
Cc1cc2cc(CNC(=O)Nc3cccc(Cl)c3)ccc2n1C	16*	-8	34*	-5	-12	-10	4
c1ccc(C2=Nn3c(nnc3-c3n[nH]c4c3CCC4)SC2)cc1	4	7	5	3	0	-1	.
CCC(CC)C(C(=O)NCc1ccccc1)N(C)Cc1ccc(Cl)c(Cl)c1 (centres undefined)	.	.	.	-3	5	.	.
CCCCNC(=O)C(C)N(CCN(C)C)C(=O)CCCN1C(=O)NC(c2ccc([N+](=O)[O-])cc2)C(C(=O)OCc2ccccc2)=C1C (centres undefined)	.	4	0	-2	5	.	.
O=C1N(c2ccccc2)C(c2ccccc2)C12CCCCC2 (centres undefined)	.	7	-3	1	-4	.	.
CCOc1ccccc1Nc1nnc(SCC(=O)NC2CC2)s1	.	6	-3	-1	2	.	.
O=C(c1ccccc1)c1ccc2nc(-c3ccco3)c(-c3ccco3)nc2c1	6	6	75*	65	-44	14	19
C/C(=N\NC(N)=S)C1=CCC2C3CC[C@H]4CC(O)CC[C@]4(C)C3CC[C@]12C (some centres undefined)	3	17	36*	9	-2	-3	12
COc1cc(/C=N/NC(=O)c2ccc(CN3c4cccc5cccc(c45)S3(=O)=O)cc2)cc(OC)c1O	.	2	25	-8	3	.	.
O=C(Cc1ccc(NC(=O)C2CCN(C(=O)c3ccccc3)CC2)cc1)Nc1cccc(C(=O)N2CCCCC2)c1	.	2	3	-2	0	.	.
COC(=O)c1cc(-c2ccc(F)cc2)n(-c2ccccc2)n1	3	-2	3	1	-5	-2	.
COc1ccc(N2CCN(C(=O)CCCCCn3c(=S)[nH]c4cc5c(cc4c3=O)OCO5)CC2)cc1	-12	0	5	-1	1	2	.
CCOc1ccc(CCNC(=O)CCS(=O)(=O)c2ccc(Cl)cc2)cc1OCC	-3	-4	0	4	0	-2	.
CN(CC(=O)Nc1ccc(F)cc1)C(=O)c1ccc(-c2ccc(F)cc2)o1	.	-1	-2	-2	5	.	.
Cn1c(N)c(C(=O)COC(=O)c2cc(-c3ccco3)nc3ccccc23)c(=O)n(C)c1=O	.	20	59*	46	-20	.	74*
CCCCOC(=O)c1c(C)oc2ccc(NS(=O)(=O)c3ccc4c5c(cccc35)C(=O)N4)cc12	7	2	32*	-3	-2	-2	34
CC1CCN(S(=O)(=O)c2ccc(C(=O)Nc3ccccc3-c3nc4ccccc4[nH]3)cc2)CC1	-1	-1	29*	-4	1	6	4
CC(C)Sc1nc2sc3c(c2c2nnc(SCC(=O)NCc4ccco4)n12)CCCC3	2	21	38*	27	-9	7	37
CCc1nnc(NS(=O)(=O)c2ccc(NC(=O)c3cccc([N+](=O)[O-])c3)cc2)s1	-1	-3	-3	-2	1	-1	.
SMILES	PP1 counter	Rpn11 block	NadD inh	CSN deneddyl inh	HNF4A DNA FP	TPT1 inhibitor	NadD conf
Clc1ccc(CSc2ccc(-c3cccnc3)nn2)cc1	6	-5	-5	1	1	1	.
CC1CCCCC1NC(=O)COC(=O)c1c2c(nc3ccccc13)/C(=C\c1ccco1)CC2 (centres undefined)	.	-21	79*	35	-39	.	51*
CCCCn1nc(C(=O)Nc2ccc(-n3cnnn3)cc2)c2ccccc2c1=O	-1	2	-9	3	-3	.	.
Nc1ccc(Cc2ccc(N)c(O)c2)cc1O	.	.	37*	9	15	.	25
COc1ccc(OC)c(NC(=O)CSc2nnc(-c3cnccn3)n2C)c1	-1	0	4	4	1	-3	.
Cc1cccc(CN2CCN(C3CN(Cc4ccc(F)cc4)S(=O)(=O)C3)CC2)c1 (centres undefined)	.	-1	-4	-4	0	.	.
O=C(Nc1cccc(C(F)(F)F)c1)C1CCN(S(=O)(=O)c2cccnc2)CC1	-2	1	-1	-1	2	2	.
Cc1onc(-c2c(F)cccc2Cl)c1C(=O)Nc1ccc(Cl)c(S(=O)(=O)N(C)C)c1	1	7	-4	3	5	.	.
CC(=O)Nc1ccc(NC2=Nc3ccccc3N3C2=Nc2c(c(C)nn2-c2ccccc2)C3c2ccccc2)cc1 (centres undefined)	-2	-13	37*	0	-3	1	31
Cc1ccc2oc(-c3cccc(NC(=S)NC(=O)/C=C/c4ccco4)c3)nc2c1	5	17	32*	13	3	2	-8
N#CC1=C(N)OC2=C(C(=O)CC(c3ccccc3)C2)C1c1ccoc1 (centres undefined)	1	-6	1	-7	-1	2	.
CC(=O)N1c2ccc(S(=O)(=O)NCC3CCC(C(=O)N4CCCC(C)C4)CC3)cc2CC1C (centres undefined)	1	2	-2	-1	1	-1	.
Cc1cc(C(=O)N/N=C/c2cc(Br)cc(Br)c2OC(=O)c2cccc(F)c2)n[nH]1	-3	39	32*	-11	6	-1	13
CCCCC(=O)Nc1nc(C)c(-c2csc(Nc3cc(Cl)ccc3OC)n2)s1	-4	8	34*	1	8	0	28
